Test results published in ChEMBL document CHEMBL4371059 (J Med Chem, 2019).
Calls of active or inactive are those of the source. No cut-off for these calls is given here.

Experiments:
[1] = biological target: T1, Sigma intracellular receptor 2 (Rattus norvegicus) (UniProt Q5U3Y7); experiment: Displacement of [3H]DTG from sigma2 receptor in rat liver membranes at 1 uM after 120 mins by scintillation counting method relative to control; assay type: cell membranes
T1 sequence (whole entry): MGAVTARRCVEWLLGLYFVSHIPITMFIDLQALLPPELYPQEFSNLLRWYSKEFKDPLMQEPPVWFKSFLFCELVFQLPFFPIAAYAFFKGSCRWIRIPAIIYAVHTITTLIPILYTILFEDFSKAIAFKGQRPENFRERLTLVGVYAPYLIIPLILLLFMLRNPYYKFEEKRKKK

[2] = biological target: T2, Sigma intracellular receptor 2 (Rattus norvegicus, UniProt Q5U3Y7); experiment: Displacement of [3H]DTG from sigma2 receptor in rat liver membranes after 120 mins by scintillation counting method; assay type: cell membranes
T2 sequence (Q5U3Y7 whole entry): T1 sequence (whole entry)

Mus musculus [3] = experiment: Anti-inflammatory activity against C57BL/6 mouse model of MOG-induced autoimmune encephalomyelitis assessed as inhibition of development of clinical symptoms at 100 uL of 20 uM solution administered ip starting from day 1 post immunization and measured 9 to 16 days post Mycobacterium tuberculosis H37Ra/MOG immunization; assay type: functional, organism-based
Summary of the method: (§1)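 C57BL/6 wild-type mice, 8–12 weeks old, were kept under SPF conditions and immunized with MOG peptide. From day 1 after immunization they received a daily ip injection of 100 µl of a 20 µM solution; controls received PBS. Clinical signs were checked daily. Tissues were taken at disease peak, days 12–15 after immunization.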

Mus musculus [4] = experiment: Anti-inflammatory activity against C57BL/6 mouse model of MOG-induced autoimmune encephalomyelitis assessed as CD45-positive leukocytes at 100 uL of 20 uM solution administered ip starting from day 1 post immunization and measured 9 to 16 days post Mycobacterium tuberculosis H37Ra/MOG immunization by flow cytometry (reference value: 4.4%); assay type: functional; summary of the method: as §1
T-cell [5] = experiment: Inhibition of PMA/ionomycin-stimulated C57BL/6 mouse T cells activation assessed as CD69-positive cells at 5 ug/ml treated for 48 hrs starting from 12 hrs post PMA/ionomycin stimulation by flow cytometry (reference value: 37.2%); assay type: functional; set-up: scale not given: the % may be the effect or the level left
Mus musculus [6] = experiment: (§2) Anti-inflammatory activity against C57BL/6 mouse model of MOG-induced autoimmune encephalomyelitis assessed as reduction in immune cell infiltration in to lumbar spinal cord at 100 uL of 20 uM solution administered ip starting from day 1 post immunization and measured 9 to 16 days post Mycobacterium tuberculosis H37Ra/MOG immunization by hematoxylin and eosin staining based microscopic method; assay type: functional, organism-based; summary of the method: as §1
T-cell [7] = experiment: Anti-inflammatory activity in PMA/ionomycin-stimulated human PBMC-derived T cells assessed as reduction in IFNgamma production at 5 ug/ml treated for 48 hrs starting from 12 hrs post PMA/ionomycin stimulation by flow cytometry; assay type: functional, cell-based
Summary of the method: (§3)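 PBMC were prepared from heparinized blood of healthy donors by Ficoll gradient, and DC or T cells were negatively enriched with magnetic kits. Cells were activated 12 h with PMA (5 ng/ml) plus ionomycin (500 ng/ml), then cultured 48 h with compound or PBS. Flow cytometry was gated on HLA-DR⁺CD11c⁺ for DC and CD3⁺ for T cells, with intracellular IFN-γ; n=3 donors.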

Mus musculus [8] = experiment: as §2, with “inflammatory foci” for “immune cell infiltration”, “in” for “in to”; assay type: functional, organism-based; summary of the method: as §1
Mus musculus [9] = experiment: as §2, with “in TH17” for “in immune”, “cell population” for “cell infiltration”, “in” for “in to”, “by immunofluorescence” for “by hematoxylin and eosin staining based”; assay type: functional, organism-based; summary of the method: as §1
T-cell [10] = experiment: Inhibition of PMA/ionomycin-stimulated C57BL/6 mouse T cells activation assessed as CD44-positive cells at 5 ug/ml treated for 48 hrs starting from 12 hrs post PMA/ionomycin stimulation by flow cytometry (reference value: 9.6%); assay type: functional; set-up: scale not given: the % may be the effect or the level left
Dendritic cell [11] = experiment: Anti-inflammatory activity in PMA/ionomycin-stimulated human PBMC-derived dendritic cells assessed as reduction in IFNgamma production at 5 ug/ml treated for 48 hrs starting from 12 hrs post PMA/ionomycin stimulation by flow cytometry; assay type: functional, cell-based; summary of the method: as §3
T-cell [12] = experiment: Immunomodulatory activity in PMA/ionomycin-stimulated human PBMC-derived T cells assessed as increase in IL-10 production at 5 ug/ml treated for 48 hrs starting from 12 hrs post PMA/ionomycin stimulation; assay type: functional, cell-based
Summary of the method: (§4)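 Human PBMC-derived cells from healthy donors were activated with PMA (5 ng/ml) plus ionomycin (500 ng/ml), then cultured with compound or PBS. Cytokines were quantified in the culture supernatants; n=3 donors.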

Dendritic cell [13] = experiment: Anti-inflammatory activity in PMA/ionomycin-stimulated C57BL/6 mouse bone marrow derived dendritic cells assessed as reduction in IFNgamma production at 5 ug/ml treated for 48 hrs starting from 12 hrs post PMA/ionomycin stimulation by flow cytometry; assay type: functional, cell-based
Summary of the method: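 Bone marrow from tibias and femurs was cultured 9 days with GM-CSF (150 U/ml) and IL-4 (75 U/ml). From day 7 to day 9, cells were stimulated with PMA (5 ng/ml) plus ionomycin (500 ng/ml) with or without compound. On day 9, cells were gated on MHC-II⁺CD11c⁺ and stained for intracellular IFN-γ; n=5 mice.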

T-cell [14] = experiment: Anti-inflammatory activity in PMA/ionomycin-stimulated C57BL/6 mouse T cells assessed as reduction in IFNgamma production at 5 ug/ml treated for 48 hrs starting from 12 hrs post PMA/ionomycin stimulation by flow cytometry; assay type: functional, cell-based
Summary of the method: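 Total T cells were isolated from wild-type mouse lymph nodes with a Pan T cell kit. Cells were activated 12 h with PMA (5 ng/ml) plus ionomycin (500 ng/ml), then cultured 48 h with compound or PBS. Analysis was by flow cytometry gated on CD3, with intracellular IFN-γ after permeabilization; n=5 mice.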

Dendritic cell [15] = experiment: Immunomodulatory activity in PMA/ionomycin-stimulated human PBMC-derived dendritic cells assessed as increase in IL-10 production at 5 ug/ml treated for 48 hrs starting from 12 hrs post PMA/ionomycin stimulation; assay type: functional, cell-based; summary of the method: as §4
T-cell [16] = experiment: Immunomodulatory activity in PMA/ionomycin-stimulated C57BL/6 mouse T cells assessed as increase in IL-10 production at 5 ug/ml treated for 48 hrs starting from 12 hrs post PMA/ionomycin stimulation; assay type: functional, cell-based
Summary of the method: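 Mouse lymph-node T cells were activated 12 h with PMA (5 ng/ml) plus ionomycin (500 ng/ml), then cultured 48 h with compound or PBS. Secreted cytokines were measured in the culture supernatants; n=5 mice per group.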

Dendritic cell [17] = experiment: Immunomodulatory activity in PMA/ionomycin-stimulated C57BL/6 mouse bone marrow derived dendritic cells assessed as increase in IL-10 production at 5 ug/ml treated for 48 hrs starting from 12 hrs post PMA/ionomycin stimulation; assay type: functional, cell-based

SMILES: O=C(Cc1ccc(Cl)c(Cl)c1)N1CCN(CCCCF)[C@H]2CCC[C@H](N3CCCC3)[C@H]21 (racemic)
- inhibition [1]: 8%

SMILES: O=C(Cc1ccc(Cl)c(Cl)c1)N1CCN(Cc2ccc(F)cc2)[C@H]2CCC[C@H](N3CCCC3)[C@H]21 (racemic)
- inhibition [1]: 0%

SMILES: CCCN1CCN(C(=O)Cc2ccc(Cl)c(Cl)c2)[C@@H]2[C@@H](N3CCCC3)CCC[C@@H]21 (racemic)
- Ki [2]: 2.4 µM

SMILES: O=C(Cc1ccc(Cl)c(Cl)c1)N1CCN[C@H]2CCC[C@H](N3CCCC3)[C@H]21 (racemic)
- inhibition (Mus musculus [3]): Active
- Activity (Mus musculus [4]): 0.5%
- Activity (T-cell [5]): 25.6%
- Activity (Mus musculus [6]): Active
- Activity (T-cell [7]): inactive
- Activity (Mus musculus [8]): Active
- Activity (Mus musculus [9]): Active
- Activity (T-cell [10]): 7.6%
- inhibition [1]: 5%
- Activity (Dendritic cell [11]): inactive

SMILES: CC(C)(C)OC(=O)N1CCN(C(=O)Cc2ccc(Cl)c(Cl)c2)[C@@H]2[C@@H](N3CCCC3)CCC[C@@H]21 (racemic)
- inhibition [1]: 16%

SMILES: O=C(Cc1ccc(Cl)c(Cl)c1)N1CCN(Cc2cn(CCF)nn2)[C@H]2CCC[C@H](N3CCCC3)[C@H]21 (racemic)
- inhibition (Mus musculus [3]): Active
- Activity (T-cell [12]): Active
- Activity (Mus musculus [4]): 0.2%
- Activity (Dendritic cell [13]): Active
- Activity (T-cell [14]): Active
- Activity (Dendritic cell [15]): Active
- Activity (T-cell [5]): 14.8%
- Activity (Mus musculus [6]): Active
- Activity (T-cell [16]): Active
- Activity (T-cell [7]): Active
- Activity (Mus musculus [8]): Active
- Activity (Mus musculus [9]): Active
- Activity (T-cell [10]): 10.4%
- inhibition [1]: 0%
- Activity (Dendritic cell [17]): Active
- Activity (Dendritic cell [11]): Active

SMILES: CCCCN1CCN(C(=O)Cc2ccc(Cl)c(Cl)c2)[C@@H]2[C@@H](N3CCCC3)CCC[C@@H]21 (racemic)
- Ki [2]: 1.3 µM

SMILES: COC(=O)N1CCN(C(=O)Cc2ccc(Cl)c(Cl)c2)[C@@H]2[C@@H](N3CCCC3)CCC[C@@H]21 (racemic)
- inhibition [1]: 8%

SMILES: O=C(Cc1ccc(Cl)c(Cl)c1)N1CCN(C(=O)COCCF)[C@H]2CCC[C@H](N3CCCC3)[C@H]21 (relative stereo)
- inhibition [1]: 0%

SMILES: CN1CCN(C(=O)Cc2ccc(Cl)c(Cl)c2)[C@H]2[C@@H]1CCC[C@@H]2N1CCCC1
- inhibition [1]: 4%

SMILES: O=C(Cc1ccc(Cl)c(Cl)c1)N1CCN(CCF)[C@H]2CCC[C@H](N3CCCC3)[C@H]21 (racemic)
- inhibition [1]: 3%

SMILES: CCN1CCN(C(=O)Cc2ccc(Cl)c(Cl)c2)[C@H]2[C@@H]1CCC[C@@H]2N1CCCC1 (relative stereo)
- inhibition [1]: 16%
